Results on 26 compounds are retold here after ChEMBL document CHEMBL2417522, “N-aryl-6-methoxy-1,2,3,4-tetrahydroquinolines: a novel class of antitumor agents targeting the colchicine site on tubulin” (Eur J Med Chem, 2013).

What is called GI50 is the concentration that inhibits growth by half. Higher therefore signals lower sensitivity of the cells. The term logD denotes lipophilicity at a set pH, counting ionised and neutral species. The low end stands for a more hydrophilic compound, the high end for a more lipophilic compound. As usually defined, the solubility is how much of the substance goes into solution per volume. Low readings indicate a poorly soluble substance, high ones a readily soluble substance. Usually inhibition stands for the change of the read-out against control, counted positive when it falls. For orientation: IC50 means the concentration that gives 50% inhibition. A high value points to lower potency.

Molecules are shown by their SMILES. In brackets after ≈: the same amount, converted by molar mass. Activity calls are given as the source filed them. The rule behind the calls is not given here.

The nature of data set [1]: Cytotoxicity against human KBVIN cells by SRB method. Type of data set: functional. (The SRB assay estimates cell density from bound dye.)
Data set [2] has as its system A549. In words: Cytotoxicity against human A549 cells by SRB method. The class given is functional.
Data set [3] relates to DU-145. Kind of data set: Cytotoxicity against human DU145 cells by SRB method. The class given is functional.
Data set [4] concerns KB. In words: Cytotoxicity against human KB cells by SRB method. The class given is functional.
Data set [5] concerns Liver microsomes. Kind of data set: Half life in human liver microsomes at 1 uM by LC-MS analysis. Type of data set: ADME, Microsome. In general terms: Liver microsomes are a subcellular fraction often used to study metabolism.
The nature of data set [6]: […] partition coefficient, log P of the compound at pH 7.4 after 24 hrs by HPLC analysis. The class given is physicochemical. In a few lines:
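Compound dissolved at 1.0 mg/mL in […]. Log P taken from the ratio of HPLC peak areas in the […] and water phases.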

A short description of data set [7]: Aqueous solubility of the compound at pH 7.4 after 4 hrs by HPLC-UV method. The class given is physicochemical. The following applies: buffer, pH 7.4, 4 h. In outline: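 Solubility at pH 7.4: DMSO stock (1.0 mg/mL) diluted into phosphate buffer, final DMSO 1%; stirred 4 h at rt, centrifuged; saturated supernatant quantified by HPLC–UV against a standard curve (50–0.20 µg/mL in ACN). Triplicate samples.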

Data set [8] concerns the target T1, Tubulin (Homo sapiens) (UniProt P68371+Q9H4B7+P0DPH7+P68366+Q13509+Q71U36+P04350+Q3ZCM7+P07437+P68363+Q9BQE3+Q6PEY2+Q13885+Q9BVA1+Q9BUF5). In words: Competitive inhibition of [3H]colchicine binding to tubulin (unknown origin) at 5 uM after 10 mins by radioligand displacement assay. The class given is protein-complex assay. In a few lines:
(§1)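 [3H]colchicine binding: 1.0 µM tubulin, 5.0 µM [3H]colchicine and inhibitor at 5.0 or 1.0 µM, 10 min at 37 °C, when control binding reaches about 40–60% of maximum. […] Percent inhibition reported.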
A general note: In a radioligand displacement assay an active substance lowers the binding of a labelled ligand.

The target of data set [9] is T1, Tubulin (Homo sapiens). Kind of data set: Competitive inhibition of [3H]colchicine binding to tubulin (unknown origin) at 1 uM after 10 mins by radioligand displacement assay. The class given is protein-complex assay. In a few lines:
as §1

Data set [10] concerns the target Tubulin. In words: Inhibition of tubulin assembly (unknown origin) preincubated for 15 mins followed by GTP addition measured after 20 mins by turbidimetric analysis. Type of data set: protein-complex assay, Homo sapiens.
Data set [11] concerns DU-145. Kind of data set: Cytotoxicity against human DU145 cells at 60 uM by SRB method. Type of data set: functional, cell-based.
For data set [12], the system named is A549. Kind of data set: Cytotoxicity against human A549 cells at 60 uM by SRB method. Type of data set: functional, cell-based.
Data set [13] concerns KB. Kind of data set: Cytotoxicity against human KB cells at 60 uM by SRB method. Type of data set: functional, cell-based.
The test system of data set [14] is KBVIN. In words: Cytotoxicity against human KBVIN cells at 60 uM by SRB method. The class given is functional, cell-based.

Regarding `COC(=O)c1cc(Br)cc(N2CCCc3cc(OC)ccc32)c1`, the concentration for 50% growth inhibition (GI50) in [1] worked out at 1270 nM; in [2], 1120 nM; in data set [3], 1280 nM; in data set [4], 1370 nM.
In the case of `COC(=O)c1ccc(Cl)cc1N(C)c1ccc(OC)cc1`, the concentration for 50% growth inhibition (GI50) in data set [1] amounted to 1890 nM; in [2], 3360 nM; in [3], 1680 nM; in [4], 1980 nM.
In data set [5], `CNc1nc(N2CCCc3cc(OC)ccc32)c2ccccc2n1` registered a t1/2 of 25.97 min. Besides, the GI50 in [1] turned out to be 29 nM; in data set [2] it was 27 nM; in data set [3], 23 nM; in [4], 25 nM. The logD at 24 h in [6] amounted to 1.07. This compound also showed a solubility in data set [7] of 7.21 µg/mL (≈ 22.5 µM). Also, the results for the inhibition in data set [8] and in data set [9] were 95% and 76%, respectively. Also, in [10], the IC50 stood at 920 nM.
As for `COc1ccc(N(C)c2cc(Br)cc(C(=O)NC3CCCC3)c2)cc1`, the figures for the GI50 in [3] and in data set [4] were 110 nM and 120 nM, respectively.
Take `COC(=O)c1cc(N(C)c2ccc(OC)cc2)cc(C(F)(F)F)c1`: the GI50 in data set [1] was 13100 nM; in data set [2], 15100 nM; in data set [3] it was 11500 nM; in data set [4], 13500 nM.
With `COc1ccc(N(C)c2cc(Br)cc(C(=O)O)c2)cc1`, the “growth inhibition (GI)” value in data set [11], in [12], in data set [13] and in [14] was “inactive” in each case.
Regarding `CNC(=O)c1cc(Cl)cc(N(C)c2ccc(OC)cc2)c1`, the 50% growth inhibitory concentration (GI50) in data set [1] is 230 nM; in data set [2] it was 270 nM; in data set [3] it was 230 nM; in [4] it was 300 nM.
With `CNC(=O)c1cc(Br)cc(N2CCCc3cc(OC)ccc32)c1`, the GI50 in [1] turned out to be 930 nM; in [2], 370 nM; in data set [3], 560 nM; in [4], 630 nM.
In the case of `COc1ccc(N(C)c2cc(Br)cc(C(=O)N(C)C)c2)cc1`, the GI50 in data set [1] is 2380 nM; in data set [2], 2830 nM; in data set [3] it was 3340 nM; in [4], 6520 nM.
The like results for `COCc1ccc(Cl)cc1N(C)c1ccc(OC)cc1` were, in that order, 2850 nM, 4530 nM, 3130 nM and 5240 nM.
The matching figures for `CNC(=O)c1cc(N(C)c2ccc(OC)cc2)cc(C(F)(F)F)c1`: 12600 nM, 14700 nM, 11900 nM and 12300 nM.
Regarding `COc1ccc2c(c1)CCCN2c1cc(C)nc2ccccc12`, the t1/2 in data set [5] is on record as 7.89 min. Besides, the GI50 in data set [1] stood at 55 nM; in [2], 45 nM; in [3], 38 nM; in data set [4], 91 nM. In data set [6], this compound showed a logD at 24 h of 3.98. The solubility in [7] is 3.21 µg/mL (≈ 10.5 µM). The inhibition in [8] was determined as 87%; in data set [9] it was 61%. In [10], this compound had an IC50 of 1000 nM.
`COc1ccc2c(c1)CCCN2c1nc(C)nc2ccccc12` showed a t1/2 in data set [5] of 25.19 min. The GI50 in data set [1] turned out to be 18 nM; in [2] it was 18 nM; in [3] it was 15 nM; in data set [4], 11 nM. This compound also displayed a log distribution coefficient (logD) at 24 h in [6] of 3.65. The same compound came in with a solubility in [7] of 7.67 µg/mL (≈ 25.1 µM). Moreover, the inhibition in data set [8] was 98%; in [9], 89%. The compound also returned an IC50 in [10] of 1000 nM.
For the compound `COC(=O)c1cc(Cl)cc(N2CCCc3cc(OC)ccc32)c1`, the GI50 in data set [1] is 1780 nM; in data set [2] it was 2230 nM; in [3], 1510 nM; in [4], 2330 nM.
The like results for `COC(=O)c1cc(Cl)cc(N(C)c2ccc(OC)cc2)c1` were, in that order, 1570 nM, 1600 nM, 1460 nM and 1610 nM.
The matching figures for `COc1ccc(N(C)c2cc(Cl)ccc2CO)cc1`: 18100 nM, 21700 nM, 16000 nM and 19500 nM.
The like results for `COc1ccc2c(c1)CCCN2c1cccc2ccccc12` were, in that order, 17600 nM, 17800 nM, 14800 nM and 15600 nM.
On to `COc1ccc2c(c1)CCCN2c1cc(Br)cc(C(=O)NC2CC2)c1`, for which the GI50 worked out at 190 nM in [1], 170 nM in [2], 150 nM in [3] and 160 nM in data set [4]. The same compound yielded a log distribution coefficient (logD) at 24 h in data set [6] of 4.75. The compound further had a solubility in data set [7] of 0.26 µg/mL (≈ 0.648 µM). In data set [8], the inhibition stood at 75%. For the same compound, in data set [10], the IC50 was determined as 1000 nM.
On to `COC(=O)c1cc(Br)cc(N(C)c2ccc(OC)cc2)c1`, for which the GI50 in [1] is 1200 nM; in data set [2], 1240 nM; in data set [3], 970 nM; in data set [4], 1360 nM.
The like results for `COC(=O)c1ccc(Cl)nc1N(C)c1ccc(OC)cc1` were, in that order, 200 nM, 230 nM, 210 nM and 260 nM.
`COc1ccc(N(C)c2cc(Br)cc(C(=O)NC3CC3)c2)cc1` had a logD at 24 h in data set [6] of 4.33. In [7], this compound returned a solubility of 0.16 µg/mL (≈ 0.426 µM). Also, in [8], the inhibition was 69%. Besides, inhibition in data set [10] was half-maximal at 1600 nM (IC50). Moreover, the GI50 in data set [4] was 170 nM.
`COc1ccc2c(c1)CCCN2c1nc(Cl)nc2ccccc12` showed a logD at 24 h in data set [6] of 4.13. The inhibition in data set [8] was determined as 99%; in data set [9], 95%. In addition, growth in [3] was halved (GI50) at 1.5 nM. In data set [10], 930 nM corresponded to half-maximal inhibition (IC50).
Take `CC(=O)O[C@H]1C(=O)[C@@]2(C)[C@H]([C@H](OC(=O)c3ccccc3)[C@]3(O)C[C@H](OC(=O)[C@H](O)[C@@H](NC(=O)c4ccccc4)c4ccccc4)C(C)=C1C3(C)C)[C@]1(OC(C)=O)CO[C@@H]1C[C@@H]2O` [PACLITAXEL]: the GI50 is 1210 nM in [1], 7.6 nM in [2], 6 nM in [3] and 6.4 nM in [4].
As to `CNC(=O)c1ccc(Cl)cc1N(C)c1ccc(OC)cc1`, the GI50 is 61000 nM in data set [1], 43200 nM in [2], 98900 nM in data set [3] and 188000 nM in data set [4].
For `CNC(=O)c1cc(Br)cc(N(C)c2ccc(OC)cc2)c1`, the GI50 in data set [1] was 140 nM; in data set [2], 250 nM; in data set [3], 160 nM; in [4] it was 210 nM. This compound also displayed a logD at 24 h in data set [6] of 4.02. In [7], this compound registered a solubility of 0.81 µg/mL (≈ 2.32 µM). In data set [8], this compound returned an inhibition of 71%. Moreover, in data set [10], inhibition was half-maximal at 2200 nM (IC50).
As to `CNC(=O)c1cc(Cl)cc(N2CCCc3cc(OC)ccc32)c1`, the GI50 turned out to be 430 nM in [1], 740 nM in data set [2], 1020 nM in [3] and 1040 nM in data set [4].
